From ChEMBL document CHEMBL3596093, “Synthesis and antimicrobial evaluation of 5-aryl-1,2,4-triazole-3-thione derivatives containing a rhodanine moiety” (2015)
≈ marks a conversion by molar mass, not a printed value.

What was measured:
Staphylococcus aureus [1] = experiment: Antibacterial activity against Staphylococcus aureus RN4220 after 24 hrs by two-fold serial dilution method; assay type: functional; conditions: RN4220, 24 h
In short: (§1)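 Broth microdilution MIC. Bacteria grown to mid-log phase in Mueller-Hinton broth, diluted 1000-fold, about 10^5 CFU/mL. Compounds from DMSO stocks, two-fold serial dilution from a final 64 µg/mL. Incubation at 37 °C for 24 h. Growth read as absorbance at 630 nm on a microplate reader. Run in triplicate.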

Staphylococcus aureus [2] = experiment: Antibacterial activity against Staphylococcus aureus KCTC 503 after 24 hrs by two-fold serial dilution method; assay type: functional; conditions: KCTC 503, 24 h
In short: (§2)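 Strains grown to mid-log phase in Mueller-Hinton broth, then diluted 1000-fold in the same broth to about 10^5 CFU/mL. Compounds were made up as DMSO stocks and two-fold serially diluted from a final top concentration of 64 µg/mL. Incubation was 37 °C for 24 h. Growth was read as absorbance at 630 nm on a microplate reader. MIC assays were run in triplicate.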

Streptococcus mutans [3] = experiment: Antibacterial activity against Streptococcus mutans 3065 after 24 hrs by two-fold serial dilution method; assay type: functional; conditions: Streptococcus mutans, 3065, 24 h; in short: as §2
Escherichia coli [4] = experiment: Antibacterial activity against Escherichia coli CCARM 1356 after 24 hrs by two-fold serial dilution method; assay type: functional; conditions: CCARM 1356, 24 h; in short: as §2
Pseudomonas aeruginosa [5] = experiment: Antibacterial activity against Pseudomonas aeruginosa 2004 after 24 hrs by two-fold serial dilution method; assay type: functional; conditions: Pseudomonas aeruginosa, 2004, 24 h; in short: as §2
Salmonella typhimurium = experiment: Antibacterial activity against Salmonella typhimurium 2421 after 24 hrs by two-fold serial dilution method; assay type: functional, Salmonella enterica subsp. enterica serovar Typhimurium; conditions: Salmonella enterica, 2421, 24 h; in short: as §2
Candida albicans [6] = experiment: Antifungal activity against Candida albicans 7535 after 24 hrs by two-fold serial dilution method; assay type: functional; conditions: Candida albicans, 7535, 24 h
Staphylococcus aureus [7] = experiment: Bactericidal activity against Staphylococcus aureus RN4220 after 24 hrs by agar plate method; assay type: functional; conditions: RN4220, 24 h
In short: (§3)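 Samples of 5 µL from MIC wells with no visible growth were plated onto fresh Mueller-Hinton agar and incubated a further 24 h at 37 °C. MBC is the lowest concentration giving no visible colony growth on the agar. Assays were run in triplicate.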

Staphylococcus aureus [8] = experiment: Bactericidal activity against Staphylococcus aureus KCTC 503 after 24 hrs by agar plate method; assay type: functional; conditions: KCTC 503, 24 h
In short: (§4)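 5 µL from each well without visible growth plated on fresh Mueller-Hinton agar, then 37 °C for a further 24 h. MBC is the lowest concentration giving no visible colonies. Run in triplicate.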

Streptococcus mutans [9] = experiment: Bactericidal activity against Streptococcus mutans 3065 after 24 hrs by agar plate method; assay type: functional; conditions: Streptococcus mutans, 3065, 24 h; in short: as §3
Candida albicans [10] = experiment: Fungicidal activity against Candida albicans 7535 after 24 hrs by agar plate method; assay type: functional; conditions: Candida albicans, 7535, 24 h
Staphylococcus aureus [11] = experiment: Antibacterial activity against methicillin-resistant Staphylococcus aureus CCARM 3167 after 24 hrs by two-fold serial dilution method; assay type: functional; conditions: CCARM 3167, 24 h; in short: as §1
Staphylococcus aureus [12] = experiment: Antibacterial activity against methicillin-resistant Staphylococcus aureus CCARM 3506 after 24 hrs by two-fold serial dilution method; assay type: functional; conditions: CCARM 3506, 24 h; in short: as §1
Staphylococcus aureus [13] = experiment: Antibacterial activity against quinolone-resistant Staphylococcus aureus CCARM 3505 after 24 hrs by two-fold serial dilution method; assay type: functional; conditions: CCARM 3505, 24 h; in short: as §1
Staphylococcus aureus [14] = experiment: Antibacterial activity against quinolone-resistant Staphylococcus aureus CCARM 3519 after 24 hrs by two-fold serial dilution method; assay type: functional; conditions: CCARM 3519, 24 h; in short: as §1
Staphylococcus aureus [15] = experiment: Bactericidal activity against methicillin-resistant Staphylococcus aureus CCARM 3167 after 24 hrs by agar plate method; assay type: functional; conditions: CCARM 3167, 24 h; in short: as §4
Staphylococcus aureus [16] = experiment: Bactericidal activity against methicillin-resistant Staphylococcus aureus CCARM 3506 after 24 hrs by agar plate method; assay type: functional; conditions: CCARM 3506, 24 h; in short: as §4
Staphylococcus aureus [17] = experiment: Bactericidal activity against quinolone-resistant Staphylococcus aureus CCARM 3505 after 24 hrs by agar plate method; assay type: functional; conditions: CCARM 3505, 24 h; in short: as §4
Staphylococcus aureus [18] = experiment: Bactericidal activity against quinolone-resistant Staphylococcus aureus CCARM 3519 after 24 hrs by agar plate method; assay type: functional; conditions: CCARM 3519, 24 h; in short: as §4
Staphylococcus aureus [19] = experiment: Antibacterial activity against Staphylococcus aureus KCTC 209 after 24 hrs by two-fold serial dilution method; assay type: functional; conditions: KCTC 209, 24 h; in short: as §2
Escherichia coli [20] = experiment: Antibacterial activity against Escherichia coli KCTC 1924 after 24 hrs by two-fold serial dilution method; assay type: functional; conditions: KCTC 1924, 24 h; in short: as §2
Pseudomonas aeruginosa [21] = experiment: Antibacterial activity against Pseudomonas aeruginosa 2742 after 24 hrs by two-fold serial dilution method; assay type: functional; conditions: Pseudomonas aeruginosa, 2742, 24 h; in short: as §2
[22] = tested on: Staphylococcus aureus subsp. aureus RN4220; experiment: Ratio of MBC to MIC for Staphylococcus aureus RN4220; assay type: functional
In short: (§5)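 The ratio divides MBC by MIC for the same strain. MIC comes from two-fold broth microdilution in Mueller-Hinton broth (about 10^5 CFU/mL, 37 °C, 24 h, absorbance at 630 nm). MBC comes from subculturing 5 µL from clear wells onto Mueller-Hinton agar for another 24 h at 37 °C, taken as the lowest concentration with no colonies.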

Staphylococcus aureus [23] = experiment: Bactericidal activity against Staphylococcus aureus KCTC 209 after 24 hrs by agar plate method; assay type: functional; conditions: KCTC 209, 24 h; in short: as §3
Escherichia coli [24] = experiment: Bactericidal activity against Escherichia coli KCTC 1924 after 24 hrs by agar plate method; assay type: functional; conditions: KCTC 1924, 24 h; in short: as §3
Escherichia coli [25] = experiment: Ratio of MBC to MIC for Escherichia coli KCTC 1924; assay type: functional; in short: as §5
Staphylococcus aureus [26] = experiment: Ratio of MBC to MIC for Staphylococcus aureus KCTC 503; assay type: functional; in short: as §5

| Compound | MIC (Staphylococcus aureus [1]) | MIC (Staphylococcus aureus [2]) | MIC (Streptococcus mutans [3]) | MIC (Escherichia coli [4]) | MIC (Pseudomonas aeruginosa [5]) | MIC (Salmonella typhimurium) | MIC (Candida albicans [6]) | MBC (Staphylococcus aureus [7]) | MBC (Staphylococcus aureus [8]) | MBC (Streptococcus mutans [9]) | MIC (Staphylococcus aureus [11]) | MIC (Staphylococcus aureus [12]) | MIC (Staphylococcus aureus [13]) | MIC (Staphylococcus aureus [14]) | MBC (Staphylococcus aureus [15]) | MBC (Staphylococcus aureus [16]) | MBC (Staphylococcus aureus [17]) | MBC (Staphylococcus aureus [18]) | MIC (Staphylococcus aureus [19]) | MIC (Escherichia coli [20]) | also measured |
| --- | --- | --- | --- | --- | --- | --- | --- | --- | --- | --- | --- | --- | --- | --- | --- | --- | --- | --- | --- | --- | --- |
| COc1c(N2C[C@@H]3CCCN[C@@H]3C2)c(F)cc2c(=O)c(C(=O)O)cn(C3CC3)c12 [MOXIFLOXACIN] | 0.25 µg/mL (≈ 0.623 µM) | 2 µg/mL (≈ 4.98 µM) | 0.25 µg/mL (≈ 0.623 µM) | 128 µg/mL (≈ 319 µM) | 2 µg/mL (≈ 4.98 µM) | 0.5 µg/mL (≈ 1.25 µM) | 0.5 µg/mL (≈ 1.25 µM) | 0.25 µg/mL (≈ 0.623 µM) | 2 µg/mL (≈ 4.98 µM) | 0.25 µg/mL (≈ 0.623 µM) | 1 µg/mL (≈ 2.49 µM) | 1 µg/mL (≈ 2.49 µM) | 4 µg/mL (≈ 9.96 µM) | 4 µg/mL (≈ 9.96 µM) | 1 µg/mL (≈ 2.49 µM) | 1 µg/mL (≈ 2.49 µM) | 4 µg/mL (≈ 9.96 µM) | 4 µg/mL (≈ 9.96 µM) |  |  | MFC (Candida albicans [10]): 0.5 µg/mL (≈ 1.25 µM) |
| O=C(O)[C@H](Cc1ccccc1)N1C(=O)/C(=C/c2ccc(/C=N/n3c(-c4ccc(Cl)cc4)n[nH]c3=S)cc2)SC1=S | 8 µg/mL (≈ 13.2 µM) | 16 µg/mL (≈ 26.4 µM) | 16 µg/mL (≈ 26.4 µM) | > 128 µg/mL | > 128 µg/mL | > 128 µg/mL | > 64 µg/mL | 16 µg/mL (≈ 26.4 µM) | 128 µg/mL (≈ 211 µM) | 32 µg/mL (≈ 52.8 µM) | 8 µg/mL (≈ 13.2 µM) | 16 µg/mL (≈ 26.4 µM) | 16 µg/mL (≈ 26.4 µM) | 16 µg/mL (≈ 26.4 µM) | 64 µg/mL (≈ 106 µM) | 128 µg/mL (≈ 211 µM) | 64 µg/mL (≈ 106 µM) | 128 µg/mL (≈ 211 µM) | > 64 µg/mL | > 128 µg/mL | MIC (Pseudomonas aeruginosa [21]): > 128 µg/mL; Ratio [22]: 2 |
| O=C1NC(=S)S/C1=C\c1ccc(/C=N/n2c(-c3ccccc3)n[nH]c2=S)cc1 | 32 µg/mL (≈ 75.6 µM) | 32 µg/mL (≈ 75.6 µM) | 16 µg/mL (≈ 37.8 µM) | > 128 µg/mL | > 128 µg/mL | > 128 µg/mL | > 64 µg/mL | > 256 µg/mL | > 256 µg/mL | > 128 µg/mL | 32 µg/mL (≈ 75.6 µM) | 32 µg/mL (≈ 75.6 µM) | 32 µg/mL (≈ 75.6 µM) | 32 µg/mL (≈ 75.6 µM) | > 256 µg/mL | > 256 µg/mL | > 256 µg/mL | > 256 µg/mL | 64 µg/mL (≈ 151 µM) | 32 µg/mL (≈ 75.6 µM) | MIC (Pseudomonas aeruginosa [21]): > 128 µg/mL; MBC (Staphylococcus aureus [23]): > 256 µg/mL; MBC (Escherichia coli [24]): 128 µg/mL (≈ 302 µM); Ratio (Escherichia coli [25]): <=4 |
| O=C(O)[C@H](Cc1ccccc1)N1C(=O)/C(=C/c2ccc(/C=N/n3c(-c4ccccc4Br)n[nH]c3=S)cc2)SC1=S | 8 µg/mL (≈ 12.3 µM) | 8 µg/mL (≈ 12.3 µM) | 8 µg/mL (≈ 12.3 µM) | > 128 µg/mL | > 128 µg/mL | > 128 µg/mL | > 64 µg/mL | 16 µg/mL (≈ 24.6 µM) | 8 µg/mL (≈ 12.3 µM) | 32 µg/mL (≈ 49.2 µM) | 8 µg/mL (≈ 12.3 µM) | 16 µg/mL (≈ 24.6 µM) | 8 µg/mL (≈ 12.3 µM) | 8 µg/mL (≈ 12.3 µM) | 16 µg/mL (≈ 24.6 µM) | 32 µg/mL (≈ 49.2 µM) | 32 µg/mL (≈ 49.2 µM) | 32 µg/mL (≈ 49.2 µM) | > 64 µg/mL | > 128 µg/mL | MIC (Pseudomonas aeruginosa [21]): > 128 µg/mL; Ratio [22]: 2; Ratio (Staphylococcus aureus [26]): <=4 |
